Experimental data from article PMC10449033 (European journal of inorganic chemistry, 2023).
Where two headings read alike, the source gives them in different places.

Tests used:
[1] = target: T1, mitochondrial calcium uniporter (MCU) (Homo sapiens, UniProt Q8NE86); experiment: mCa2+ uptake inhibition in digitonin-permeabilized HEK293T cells; type: cell-based
T1 sequence (Q8NE86 51-351): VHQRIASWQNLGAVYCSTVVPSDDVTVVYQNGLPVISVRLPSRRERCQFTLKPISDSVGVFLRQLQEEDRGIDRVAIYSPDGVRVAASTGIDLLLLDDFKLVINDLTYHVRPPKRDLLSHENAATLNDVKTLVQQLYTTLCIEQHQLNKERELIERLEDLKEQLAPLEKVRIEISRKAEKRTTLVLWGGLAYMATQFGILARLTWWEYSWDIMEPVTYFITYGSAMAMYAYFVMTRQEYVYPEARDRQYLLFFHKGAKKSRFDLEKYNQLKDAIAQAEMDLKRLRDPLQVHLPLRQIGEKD
T1 sequence (Q9H4I9 48-107 partner limits assumed): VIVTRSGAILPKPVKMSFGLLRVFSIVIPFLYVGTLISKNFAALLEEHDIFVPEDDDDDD
Outline: (§1)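 Trypsinised cells permeabilised on ice for 15 min in KCl buffer (HEPES, pH 7.2) with 80 μM digitonin and 1 μM thapsigargin. Resuspended with 1 μM Calcium Green-5N and 2 mM succinate (HeLa 5 × 10^6, HEK293T 1 × 10^7 cells mL−1). Complex equilibrated ~200 s at room temperature, then CaCl2 added (HeLa 10, HEK293T 20 μM). Read ex 488/em 528 every 5 s. Rate from exponential time constant vs untreated; Hill IC50; three biological replicates ± SD.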

[2] = target: T1, mitochondrial calcium uniporter (MCU); experiment: mCa2+ uptake inhibition in digitonin-permeabilized HeLa cells; type: cell-based; settings: for mCa2+ uptake inhibition compared to untreated cells: 25 μM complex, digitonin-permeabilized HeLa cells
Outline: as §1

[3] = target: T1, mitochondrial calcium uniporter (MCU); experiment: Mitochondrial Ca2+ uptake in intact HeLa cells using Rhod 2-AM; type: cell-based; settings: 50 μM, 2 h, 37 °C, histamine 100 μM
Outline: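 About 1 × 10^5 HeLa cells left overnight, then exposed to complex (50 μM) in DMEM/10% FBS for 2 h at 37 °C. Loaded with 2 μM Rhod 2-AM in extracellular medium (1 mM CaCl2, 10 mM glucose, BSA, Pluronic F127) for 30 min in the dark at room temperature. Then 30 min dye-free, 15 min at 37 °C. Confocal imaging, ex 561/em 568–712 nm: ~30 s baseline, then histamine (100 μM), frames every 3 s. Per-cell CTCF expressed as F/F0.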

HeLa cells = experiment: Mitochondrial membrane potential via JC-1 assay, HeLa cells; type: cell-based; settings: 50 μM, 24 h
Outline: (§2)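 About 1 × 10^5 cells on glass-bottomed dishes, left overnight, then exposed to complex (50 μM) for 24 h at 37 °C. Loaded with 10 μM JC-1 for 30 min in the dark at 37 °C, washed, and imaged in PBS with green (monomer) and red (J-aggregate) filter sets. The positive control was 50 μM CCCP in PBS. Red/green CTCF came from ≥8 cells, normalised to untreated (=1). Three trials ± SD.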

HEK293T cells = experiment: Mitochondrial membrane potential via JC-1 assay, HEK293T cells; type: cell-based; settings: 50 μM, 24 h
Outline: as §2

[4] = target: T1, mitochondrial calcium uniporter (MCU); settings: ref [35],[37],[39],[36]; cited from earlier work
[5] = target: T1, mitochondrial calcium uniporter (MCU); settings: read-out: mCa2+ uptake inhibition IC50 HeLa, permeabilized HeLa cells, cited from earlier work
[6] = Cytotoxicity, MTT assay, HeLa cells; type: cell-based; settings: human
Outline: (§3)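 Cells seeded at ~4000 per well and left overnight, then exposed to a range of complex concentrations in medium for 72 h. MTT was added at 1 mg mL−1 in FBS-free DMEM for 3 h, and formazan was dissolved in 8:1 DMSO/glycine buffer (pH 10) for absorbance. Viability was normalised to untreated cells (100%), with Hill fit for IC50. Three independent trials ± SD.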

[7] = Cytotoxicity, MTT assay, HEK293T cells; type: cell-based; settings: human
Outline: as §3

[8] = target: T1, mitochondrial calcium uniporter (MCU); settings: read-out: mCa2+ uptake inhibition IC50 HEK293T; permeabilized HEK293T cells; ref [36]; cited from earlier work

For `O=[N+]([O-])C12CNCCNCC([N+](=O)[O-])(CNCCNC1)CNCCNC2.[Co+3]` [Compound 1, [Co(diNOsar)]^3+], the IC50 [1] was 7980 ± 370 nM and the IC50 [2] was 6050 ± 480 nM.

`CC12CNCCNCC(C(=O)O)(CNCCNC1)C(=O)NCCNC2.[Co+3]` [Compound 6, [Co(CO2H,Mesar)]^2+] gave an IC50 [1] greater than 25000 nM and an IC50 [2] greater than 25000 nM.

In the case of `CC(CNCCN)(CNCCN)CNCCN.[Co+3]` [Compound 3, [Co(sen)]^3+], the IC50 [1] is reported as 180 ± 20 nM, the “inhibition of histamine-induced mCa2+ uptake in intact cells” value (shortened to “inhibition … in intact cells”) [3] is reported as “statistically significant decrease in mCa^2+ uptake” and the “depolarization of the mitochondrial membrane potential (JC-1)” value (HeLa cells) is reported as “did not lead to depolarization”. For the same compound, the IC50 [2] was 160 ± 20 nM, the “mCa2+ uptake inhibition compared to untreated cells” value [2] was “completely abolish mCa^2+ uptake” and the “depolarization of the mitochondrial membrane potential (JC-1)” value (HEK293T cells) was “did not lead to depolarization”.

Compound `CCOC(=O)C12CNCCNCC(C)(CNCCNC1)CNCCNC2=O.[Co+3]` [Compound 5, [Co(CO2Et,Mesar)]^2+] has an IC50 [1] greater than 25000 nM and an IC50 [2] greater than 25000 nM.

For Os245, the “inhibition of MCU-mediated mCa2+ uptake in intact HeLa cells” value [4] is listed as “able to inhibit” and the IC50 ([5]; ref [39]) is listed as 103 ± 30 nM.

`NC12CNCCNCC(N)(CNCCNC1)CNCCNC2.[Co+3]` [Compound 2, [Co(diAMsar)]^3+] gave an IC50 [1] greater than 25000 nM, a viability at 72 h, 1000 µM [6] of 40% and an IC50 [2] greater than 25000 nM. The viability at 72 h, 1000 µM [7] was 40%.

For `NCCN.NCCN.NCCN.[Co+3]` [[Co(en)3]^3+], the “inhibition … in intact cells” value [3] is listed as “cannot”, the IC50 ([5]; ref [36]) is listed as 115 ± 13 nM and the IC50 [8] is listed as 76 ± 10 nM.

For `N.N.N.N.N.N.N.N.[Cl][Ru+3].[N-]=[Ru][Cl]` [Ru265], the “inhibition of MCU-mediated mCa2+ uptake in intact HeLa cells” value [4] is listed as “able to inhibit” and the “inhibition … in intact cells” value [3] is listed as “significantly diminish mCa^2+ uptake”.

In the case of `CC12CNCCNCC([N+](=O)[O-])(CNCCNC1)CNCCNC2.[Co+3]` [Compound 4, [Co(MeNOsar)]^3+], the IC50 [1] is reported as 2730 ± 200 nM, the IC50 [2] is reported as 2910 ± 260 nM and the “mCa2+ uptake inhibition compared to untreated cells” value [2] is reported as “comparable to that of 1”.

For Os245′, the IC50 ([5]; ref [39]) is given as 2.3 ± 0.8 nM.

In the case of `N.N.N.N.N.N.N.N.[Cl][Ru+3].[NH]=[Ru][Cl]` [Ru265], the IC50 ([5]; ref [36]) is listed as 3.9 ± 1 nM and the IC50 [8] is listed as 8.6 ± 2.2 nM.
